Only some compounds are listed: those with a hit (about 3.3% of all), similar ones and a draw of the others.
ABCB1 block: human ABCB1 inhibition, ABCG2 as counter-screen. P08183. AID 1326. CCRF-Adr cells, JC-1 efflux, flow cytometry. inhibition, % at 6.6 µM. 190,000 tested, 0.067% active; in the data active = inhibition above about 40%;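 also: 0% = vehicle and 100% = reference inhibitor; higher value means more JC-1 retained so stronger ABCB1 efflux block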
ABCG2 inh: inhibitors of human ABCG2 transporter, ABCB1 counter-screen; Q9UNQ0; IgMXP3 cells, JC-1 efflux, flow cytometry; inhibition, % at 6.6 µM; 190,000 tested, 0.1% active; AID 1325;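 active = inhibition above 80%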;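 also: 0% = DMSO and 100% = nicardipine control wells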
Target sequence (Q9UNQ0 whole entry, looked up): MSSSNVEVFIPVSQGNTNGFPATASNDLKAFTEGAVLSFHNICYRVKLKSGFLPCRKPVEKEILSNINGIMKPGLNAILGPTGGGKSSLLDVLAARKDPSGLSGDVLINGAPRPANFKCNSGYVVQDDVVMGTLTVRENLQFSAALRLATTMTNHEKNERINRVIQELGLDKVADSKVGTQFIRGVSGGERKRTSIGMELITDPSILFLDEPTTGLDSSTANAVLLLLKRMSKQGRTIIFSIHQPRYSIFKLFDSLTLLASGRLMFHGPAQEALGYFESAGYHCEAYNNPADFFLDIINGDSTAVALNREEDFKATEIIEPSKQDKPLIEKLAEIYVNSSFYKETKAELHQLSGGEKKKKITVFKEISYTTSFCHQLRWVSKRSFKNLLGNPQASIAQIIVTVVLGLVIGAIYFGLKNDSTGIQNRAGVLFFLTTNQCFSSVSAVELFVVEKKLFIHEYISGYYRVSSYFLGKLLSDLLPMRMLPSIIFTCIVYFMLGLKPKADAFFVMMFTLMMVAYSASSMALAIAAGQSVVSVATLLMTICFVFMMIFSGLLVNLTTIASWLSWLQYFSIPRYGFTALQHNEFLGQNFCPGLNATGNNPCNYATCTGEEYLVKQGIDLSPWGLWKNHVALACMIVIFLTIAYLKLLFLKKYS
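Measure – % inhibition of efflux relative to nicardipine and DMSO · Test system – ABCG2 IgMXP3 and barcoded ABCB1 CCRF-Adr cell mix · Control set – nicardipine as high control, DMSO as low control · Compound – one concentration, 6.6 µM final · Signal – flow cytometry of retained JC-1 fluorescence · Timing – 10 min exposure at 25 °C with rotation, no wash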
Cl transport mod: KCC2 (human) Cl- transport modulation; B-score of Tl+ flux slope (higher = more flux/activation; lower = inhibition) at 10 µM; AID 1456; Q9H2X9; 190,000 tested, 2.2% active; KCC2 cells, thallium flux FluoZin-2 fluorescence;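 active = thallium flux slope and its plate-corrected score both differing from the plate sample mean at a set confidence after two filtering rounds, in either direction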;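 also: slope of fluorescence scaled to starting intensity during 10 to 20 s after thallium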
ROMK mod: modulators of human ROMK potassium channel; Tet-inducible ROMK, thallium flux fluorescence; actives lie on both sides; B-score at 10 µM; 130,000 tested, 2% active;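 active = signal ratio slope over the read window, or its plate-corrected B-score, at least 3 SD from the plate mean, either direction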;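 also: B-score of the F/F0 ratio slope over 7 to 12 s after thallium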
PMI act: phosphomannose isomerase (human) activation; P34949; purified human PMI, coupled resazurin fluorescence, 20 min; hits give high values; 1 = vehicle control, 0 substrate-free wells; activation factor at 20 µM; 190,000 tested, 0.005% active; AID 1214;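 active = activation factor of 2 or more at 20 µM, relative to plate controls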
PMI act hi M6P: increases human PMI activity with near-saturating mannose 6-phosphate; activation factor at 20 µM; P34949; 190,000 tested, 0.34% active; AID 1216; coupled PMI enzyme assay, resazurin fluorescence, 20 min; hits give high values; 1 = untreated enzyme, 0 = substrate-free blank;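 active = activation factor of 2 or more at 20 µM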
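Test system: human phosphomannose isomerase with PGI, G6PDH, diaphorase coupling enzymes; Amount: PMI at 15 ng/mL final; Reagent: Mannose-6-phosphate 1.0 mM (near-saturating) plus 0.22 mM NADP+; Timing: 20 min, room temperature; Technique: resorufin fluorescence at Ex 544/Em 590 nm; Dosing: 20 µM single dose.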
KCC2 secondary: KCC2 (human) modulation, secondary assay; shares compounds with Cl transport mod; HEK293-KCC2, thallium flux, FluoZin2 fluorescence; hits give high values; normalised thallium flux (F/F0 slope) at 10 µM; 3,700 tested, 15% active; AID 1713;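 active = thallium flux slope above the same plate's solvent-only control mean plus 3 SD; inconclusive = the two replicate wells disagree; inactive = no significant difference from solvent-only control wells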
KCC2 bumet counter: thallium flux persisting under bumetanide in KCC2 cells, counter-screen secondary assay; shares compounds with Cl transport mod; HEK293-KCC2 + bumetanide/ouabain, thallium flux FluoZin2; hits give high values; normalized thallium flux at 10 µM; 3,700 tested, 49% active; AID 1714;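 active = thallium entry rate above the same plate's blocked-transporter control wells by more than 3 SD; inconclusive = the two repeat wells disagree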;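 also: raw slope of fluorescence over initial fluorescence between 10 and 20 s after thallium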
KCC2 sec2: KCC2 (human) modulation, second secondary assay; shares compounds with Cl transport mod; HEK293-KCC2, thallium flux FluoZin2 fluorescence; actives lie on both sides; F/F0 rise rate, 10–20 s post-thallium; normalized thallium flux at 10 µM; 3,700 tested, 23% active; AID 1715;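 active = thallium flux slope more than 3 SD above or below the plate's solvent-only control mean, mostly below; inconclusive = the two repeat wells disagreed; inactive = no significant shift from solvent-only controls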;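 also: raw slope with 0.1% DMSO as baseline and bumetanide as block control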
HEK counter1: counter-screen for KCC2 modulators: effect in parental HEK293 cells; shares compounds with Cl transport mod; thallium flux FluoZin2, ouabain; baseline-ratio fluorescence slope, 10–20 s after thallium; thallium flux rate (normalised fluorescence) at 10 µM; 3,700 tested, 46% active; AID 1716;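 active = thallium flux rate significantly above the same plate's solvent-only control wells, beyond their mean plus 3 SD; inconclusive = the two replicate wells gave conflicting results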
KCC2 retest ouab: modulates human KCC2 on retest with ouabain | shares compounds with Cl transport mod | HEK293-KCC2, thallium flux FluoZin2 fluorescence; bidirectional: low = inhibitor, high = activator | raw Tl+ flux slope (below DMSO = inhibition, above = activation) at 10 µM | 3,700 tested, 48% active | AID 1717;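 active = thallium flux slope beyond 3 SD from same-plate DMSO control mean in most replicates, usually higher, sometimes lower; inconclusive = repeat tests gave conflicting results; inactive = no significant difference from controls in most replicates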;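 also: slope of initial-normalized fluorescence between seconds 10 and 20 after thallium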
HEK293 Tl flux2: parental HEK flux effect, counter-screen 2; shares compounds with Cl transport mod; HEK293 parental, thallium flux FluoZin-2 fluorescence slope; thallium flux slope at 10 µM; 3,700 tested, 33% active;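 active = thallium flux slope above the same plate's solvent-control mean plus 3 SD in both duplicate wells; inconclusive = duplicate wells that disagreed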;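 also: run without ouabain in cells lacking the KCC2 cotransporter; slope of fluorescence scaled to its starting value between 10 and 20 s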
Starred values were filed as active, the others as inactive; ? = inconclusive; / = no result given.

SMILES	ABCB1 block	ABCG2 inh	Cl transport mod	ROMK mod	PMI act	PMI act hi M6P	KCC2 secondary	KCC2 bumet counter	KCC2 sec2	HEK counter1	KCC2 retest ouab	HEK293 Tl flux2
CSc1ccccc1-c1nnc(-c2ccc(Cl)cc2Cl)o1	0.4	1.9	/	-0.575	0.8	0.8	/	/	/	/	/	/
Cc1cccc(C(C)Nc2ccc([N+](=O)[O-])cn2)c1 (configuration not stated)	0.9	2.2	-1	/	0.9	0.9	/	/	/	/	/	/
NNC(=O)c1ccc(OCC2CC(c3ccc(Cl)cc3)=NO2)cc1 (configuration not stated)	/	/	-0.218	0.341	/	/	/	/	/	/	/	/
CC(C)(C)C1C/C(=C/c2ccccn2)C(=O)/C(=C/c2ccccn2)C1 (configuration not stated)	0.7	3.1	-3.41*	-0.933	1.1	1.1	0.0106	0.0094*	0.0301	0.0095*	0.0227	?
O=C(Nc1cc(C(F)(F)F)cc(C(F)(F)F)c1)c1ccc(Cn2cc(C(F)(F)F)ccc2=O)cc1	3.3	77.8	0.449	/	1	1	/	/	/	/	/	/
Cc1cccc(N=Nc2ccc(O)c3ncccc23)c1	-0.2	-1.5	15.1*	0.441	1	0.5	0.0101	0.0341*	0.0305	0.033*	0.049*	0.0122*
O=C(NC(=S)Nc1ccccc1[N+](=O)[O-])c1ccccc1	/	/	17.8*	/	/	/	0.00757	0.0367*	?	0.0197*	0.0346*	0.0212*
Cc1cccc(C2CC(c3ccc(Br)cc3)Nc3nc(N)nn32)c1 (configuration not stated)	-2.3	-0.5	/	/	0.9	1	/	/	/	/	/	/
O=C(Nc1ccc(S(=O)(=O)NCc2ccco2)cc1)c1ccc2ccccc2n1	0.0	0.5	/	-0.0069	0.8	0.9	0.00874	0.0061	0.0348	0.00461	0.0195	0.0113
CCOc1ccccc1Nc1nnc(SCC(=O)NC(=O)c2cccn2C)s1	2.1	22.2	-1.47	/	0.9	0.9	/	/	/	/	/	/
Cc1cccc(NC(=O)CSc2nnc(CSc3nc(C)cc(C)n3)n2Cc2ccco2)c1	2.3	5.0	/	-2.17	0.9	0.9	0.00656	0.00406	0.0299	?	0.0164	0.00933
COC(=O)c1sc(NC(=S)NC(=O)c2ccccc2C)nc1C	-0.6	0.4	91.9*	2.07	0.9	1	0.0495*	0.15*	0.0418*	0.101*	0.0875*	0.0329*
Cc1ccc(C)c(NC(=S)N/N=C/C(C)c2ccccc2)c1 (configuration not stated)	-0.3	2.3	25.3*	/	1	1.1	0.0114	0.0244*	0.033	?	?	0.00835
CNC(=O)C1CC(=O)N(Cc2ccccc2)C(=Nc2ccc(OC)cc2)S1 (configuration not stated)	0.3	0.2	/	0.16	1	1	?	0.00448	0.0295	0.00746	0.0186	0.0105
O=C(CCCNC(=O)/C(=C/c1ccc(F)cc1)NC(=O)c1ccccc1)OCc1ccccc1	0.8	30.7	-3.2*	/	1	1.1	0.00746	0.00426	0.0344	0.00675	0.0178*	0.00999
COc1ccc(CCNC(=S)NC(=O)c2c(-c3ccccc3Cl)noc2C)cc1OC	/	/	0.274	0.0259	/	/	/	/	/	/	/	/
Cc1cc(C)c(NC(=O)NC(=O)c2cccc(F)c2)c(C)n1	0.3	6.2	-4.13*	0.149	0.9	0.9	0.0112	0.00598	0.0319	0.00796	0.019	?
Cc1ccc(CSCC(=O)N2CCN(c3ccc(F)cc3)CC2)cc1	0.5	2.1	-0.7	/	1	0.9	/	/	/	/	/	/
O=c1[nH]ncc(N/N=C/c2ccccc2)c1Cl	-0.1	8.4	/	1.2	0.8	0.9	0.00754	0.00556*	0.0285	0.00792	0.0169	0.00945
O=C(CNS(=O)(=O)c1c(Cl)cccc1Cl)OCc1csc(-c2ccccc2)n1	1.3	4.0	-4.09*	-0.979	0.9	0.9	0.0065	0.00424	0.0231*	?	0.0146*	0.00934
Cc1ccc(Nc2nc(N3CCN(C)CC3)nc(N)c2[N+](=O)[O-])cc1C	4.3	15.3	-0.722	/	0.8	0.9	/	/	/	/	/	/
CN1CCN(c2ccccc2NC(=O)c2cccc([N+](=O)[O-])c2)CC1	3.9	35.1	0.00236	-0.591	1	0.9	/	/	/	/	/	/
S=c1[nH]c(-c2ccccc2)cn1/N=C/c1ccccc1Br	-1.5	-9.6	45.6*	0.509	0.9	1	?	0.0659*	0.0632*	0.0671*	0.0795*	0.0466*
COc1ccc(C(=O)NC(C)c2nnc(SCC(=O)Nc3nc(C)cs3)n2C)cc1 (configuration not stated)	0.6	1.9	0.935	0.101	0.9	1	/	/	/	/	/	/
CN1CCN(C(=O)c2ccc(CS(=O)(=O)c3c(Cl)cccc3Cl)o2)CC1	0.6	13.6	-3.31*	/	1.2	1.1	0.0059	0.00466	0.0334	0.00767	0.0181	0.0116
SMILES	ABCB1 block	ABCG2 inh	Cl transport mod	ROMK mod	PMI act	PMI act hi M6P	KCC2 secondary	KCC2 bumet counter	KCC2 sec2	HEK counter1	KCC2 retest ouab	HEK293 Tl flux2
N#Cc1nc(COc2ccccc2F)oc1NCc1ccc(F)cc1	0.8	3.2	/	/	1	1	0.00592	0.00501	?	0.00749	?	0.0106
O=c1c2ccc(Cl)cc2[nH]c(=S)n1CCCN1CCOCC1	0.2	2.0	6.46*	-0.0294	1	1	?	0.0363*	0.0328	0.0146*	0.0344*	0.0112*
CCOC(=O)Cn1nnnc1C(C(C)C)N(Cc1cccs1)Cc1cc2cc(C)ccc2[nH]c1=O (configuration not stated)	4.2	3.8	/	-0.384	0.8	0.8	0.00623	0.00452	0.0283	0.00752	0.0186	0.0108
C=CCN1C(c2ccc(OCC)cc2)=CS/C1=C(\C#N)c1nnc2n1CCCCC2	2.9	12.8	-5.83*	/	1.1	1.3	0.0132	0.00413	0.0202*	0.00608*	0.0109*	0.00835
Cn1c(C(=O)OC(C(=O)NC2CCCC2)c2ccncc2)cc2sccc21 (configuration not stated)	3.1	2.9	-5.18*	/	1.1	1.1	0.00677	?	0.025*	0.0074	?	0.0101
O=C(CN1CCN(C(=O)C2COc3ccccc3O2)CC1)Nc1ccc(F)cc1 (configuration not stated)	/	/	-0.566	/	/	/	/	/	/	/	/	/
O=C(N/N=C/c1cccnc1)C(O)(c1ccccc1)c1ccccc1	0.4	3.8	0.262	/	1	1	/	/	/	/	/	/
